Data published in ChEMBL document CHEMBL3046857, “Novel inhibitors of the mitochondrial respiratory chain: oximes and pyrrolines isolated from Penicillium brevicompactum and synthetic analogues” (J Agric Food Chem, 2005).
pIC50: −log10 of the molar value.

target: T1, NADH-ubiquinone oxidoreductase chain 1 (Bos taurus, UniProt P03887); test: Inhibition of Bos taurus (beef) heart NAD1 assessed as NADH-ubiquinone oxidoreductase activity; settings: not given
In short: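 Complex I specific activity in NADH-activated beef heart submitochondrial particles (6 µg/mL; 50 mM potassium phosphate pH 7.4, 1 mM EDTA, 22 °C). Compound preincubated 5 min on ice. 75 µM NADH with 30 µM decylubiquinone as acceptor, plus 2 µM antimycin and 2 mM KCN to block downstream steps. NADH oxidation rate read at 340 nm; three assays; IC50.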

T1 sequence (P03887 whole entry): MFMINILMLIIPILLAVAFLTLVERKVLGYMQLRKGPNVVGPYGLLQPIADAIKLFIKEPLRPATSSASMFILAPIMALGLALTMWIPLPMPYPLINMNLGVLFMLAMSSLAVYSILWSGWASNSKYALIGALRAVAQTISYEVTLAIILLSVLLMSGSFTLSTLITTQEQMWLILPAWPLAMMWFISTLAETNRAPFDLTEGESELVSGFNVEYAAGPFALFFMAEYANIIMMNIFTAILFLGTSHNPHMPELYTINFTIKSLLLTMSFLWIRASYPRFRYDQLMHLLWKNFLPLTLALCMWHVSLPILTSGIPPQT

SMILES	pIC50
CCCCCCCCC(=O)CC(=O)c1ccc[nH]1	4.84
CC1=C(C(C)c2cccc(Oc3ccccc3)c2)OC2/C(=N/O)CCN2C1=O (stereo not drawn)	5.46
CCCCCCCC1=C(C)C(=O)N2CC/C(=N\O)C2O1 (stereo not drawn)	5.82
CC1=C(C(C)c2cccc(Oc3ccccc3)c2)OC2C(O)CCN2C1=O (single isomer, unassigned; diastereomer 1)	4.84
CC1=C(C(C)c2cccc(Oc3ccccc3)c2)OC2C(O)CCN2C1=O (single isomer, unassigned; diastereomer 2)	4.92

Second part, the compound after the results:

pIC50	SMILES
5.18	CC(C(=O)C(C)c1cccc(Oc2ccccc2)c1)C(=O)N1C=CCC1 (single isomer, unassigned; diastereomer 1)
4.78	CC(C(=O)C(C)c1cccc(Oc2ccccc2)c1)C(=O)N1C=CCC1 (single isomer, unassigned; diastereomer 2)

target: T1, NADH-ubiquinone oxidoreductase chain 1; test: Inhibition of Bos taurus (beef) heart NAD1 assessed as NADH oxidase activity; settings: not given
In short: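 Beef heart submitochondrial particles, diluted to 0.5 mg/mL in 250 mM sucrose/10 mM Tris-HCl pH 7.4 and pre-activated with 300 µM NADH; then diluted to 6 µg/mL in 50 mM potassium phosphate pH 7.4, 1 mM EDTA, 22 °C. Compounds (ethanol stocks) preincubated with particles 5 min on ice. Aerobic oxidation of 75 µM NADH followed at 340 nm; three experiments; IC50.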

SMILES	IC50
CCC(=O)C(C)C(=O)c1ccc[nH]1 (stereo not drawn)	Not Active
CCC(=O)CC(=O)c1ccc[nH]1	Not Active
C/C=C/CCCCC1=C(C)C(=O)N2CC/C(=N\O)C2O1 (stereo not drawn)	Not Active
C/C=C/CCCCC(=O)C(C)C(=O)N1C=CCC1 (stereo not drawn)	Not Active

same assay, conditions: read-out: IC50

SMILES	pIC50
CCCCCCCCC(=O)CC(=O)c1ccc[nH]1	5.07
CC(C(=O)c1ccccc1)C(=O)c1ccc[nH]1 (stereo not drawn)	3.67
CC1=C(C(C)c2cccc(Oc3ccccc3)c2)OC2/C(=N/O)CCN2C1=O (stereo not drawn)	6.04
CCCCCCCC1=C(C)C(=O)N2CC/C(=N\O)C2O1 (stereo not drawn)	6.57
CCCCCCCC(=O)C(C)C(=O)N1C=CCC1 (stereo not drawn)	5.34
CC1=C(C(C)c2cccc(Oc3ccccc3)c2)OC2C(O)CCN2C1=O (single isomer, unassigned; diastereomer 1)	5.26
CC1=C(C(C)c2cccc(Oc3ccccc3)c2)OC2C(O)CCN2C1=O (single isomer, unassigned; diastereomer 2)	5.50

Next, values leading:

pIC50	SMILES
5.17	CC(C(=O)N1C=CCC1)c1cccc(Oc2ccccc2)c1 (stereo not drawn)
5.41	CC(C(=O)C(C)c1cccc(Oc2ccccc2)c1)C(=O)N1C=CCC1 (single isomer, unassigned; diastereomer 1)
4.38	CC(C(=O)C(C)c1cccc(Oc2ccccc2)c1)C(=O)N1CC[C@H](O)C1 (single isomer, unassigned; diastereomer 1)
5.36	CC(C(=O)C(C)c1cccc(Oc2ccccc2)c1)C(=O)N1C=CCC1 (single isomer, unassigned; diastereomer 2)
4.44	CC(C(=O)C(C)c1cccc(Oc2ccccc2)c1)C(=O)N1CC[C@H](O)C1 (single isomer, unassigned; diastereomer 2)
